The record followed here is ChEMBL document CHEMBL1134770, “Novel, potent, and selective phosphodiesterase 5 inhibitors: synthesis and biological activities of a series of 4-aryl-1-isoquinolinone derivatives” (J Med Chem, 2001).

pIC50: −log10 of the molar value.

The target of assay [1] is T1, cGMP-dependent 3',5'-cyclic phosphodiesterase (Bos taurus, UniProt P14099).
T1 sequence (P14099 whole entry): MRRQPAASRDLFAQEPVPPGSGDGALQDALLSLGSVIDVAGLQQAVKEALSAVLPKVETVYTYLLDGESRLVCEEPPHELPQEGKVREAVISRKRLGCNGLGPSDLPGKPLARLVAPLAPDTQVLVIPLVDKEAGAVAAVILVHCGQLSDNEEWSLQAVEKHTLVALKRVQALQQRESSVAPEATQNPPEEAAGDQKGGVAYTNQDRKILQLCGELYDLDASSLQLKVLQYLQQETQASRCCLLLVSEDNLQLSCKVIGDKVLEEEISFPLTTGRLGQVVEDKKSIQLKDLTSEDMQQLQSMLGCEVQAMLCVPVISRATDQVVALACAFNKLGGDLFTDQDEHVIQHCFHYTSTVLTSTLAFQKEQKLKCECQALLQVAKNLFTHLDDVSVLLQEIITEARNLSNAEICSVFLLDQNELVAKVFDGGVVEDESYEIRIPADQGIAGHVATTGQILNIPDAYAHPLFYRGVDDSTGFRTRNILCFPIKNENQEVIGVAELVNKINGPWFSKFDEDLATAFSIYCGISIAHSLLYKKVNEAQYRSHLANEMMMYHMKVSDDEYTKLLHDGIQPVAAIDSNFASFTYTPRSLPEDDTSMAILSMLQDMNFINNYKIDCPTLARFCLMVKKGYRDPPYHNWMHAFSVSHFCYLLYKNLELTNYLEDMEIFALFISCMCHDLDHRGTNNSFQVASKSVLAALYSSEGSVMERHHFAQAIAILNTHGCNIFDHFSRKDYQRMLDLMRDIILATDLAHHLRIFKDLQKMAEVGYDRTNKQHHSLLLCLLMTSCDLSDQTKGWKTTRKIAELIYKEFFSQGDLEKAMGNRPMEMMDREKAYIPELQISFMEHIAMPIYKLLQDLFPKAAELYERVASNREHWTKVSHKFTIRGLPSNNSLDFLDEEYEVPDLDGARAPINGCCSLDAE
Put plainly: Inhibition of bovine adrenal gland Phosphodiesterase 2 (PDE2). The procedure, abridged:
(§1)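 Boiled, then snake-venom nucleotidase for 30 min at 37 °C, methanol stop, Dowex separation, scintillation counting. IC50 from log concentration-inhibition curve (≥4 points), mean of ≥2 duplicate experiments.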

The target in assay [2] is cGMP-specific 3',5'-cyclic phosphodiesterase (Canis lupus familiaris, UniProt O77746). Put plainly: Inhibitory activity against canine lung Phosphodiesterase 5 (PDE5). An outline of the steps:
as §1

A further assay has as its target Phosphodiesterase 1 (Rattus norvegicus, UniProt Q63421+Q9EPR9+Q01066). Put plainly: Inhibitory activity against rat heart Phosphodiesterase 1(PDE1). Type of assay: protein assay.
Assay [3] addresses Phosphodiesterase 3 (Canis familiaris). Put plainly: Inhibitory activity against canine heart Phosphodiesterase 3 (PDE3).
Assay [4] in a line: Relaxant effect on isolated rabbit corpus cavernosum. As to conditions: target entry is the homologue from another species. Type of assay: functional, tissue-based, Oryctolagus cuniculus.
Assay [5] deals with Phosphodiesterase 4 (Canis familiaris). Put plainly: Inhibition of canine lung Phosphodiesterase 4 (PDE4).

Turning to `CCCc1nn(C)c2c(=O)[nH]c(-c3cc(S(=O)(=O)N4CCN(C)CC4)ccc3OCC)nc12`, the pIC50 in assay [1] is < 5.00.

As to `CNc1ccc(-n2c(C(=O)OC)c(-c3cc(OC)c(OC)c(OC)c3)c3cc(OC)c(OC)cc3c2=O)cc1`, in assay [2], the pIC50 was < 5.00. For the same molecule, the 50% inhibitory concentration (IC50) (against Phosphodiesterase 1; in assay [3]) was > 10 µM in each case.

As to `COC(=O)c1c(-c2cc(OC)c(OC)c(OC)c2)c2cc(OC)c(OC)cc2c(=O)n1Cc1ccccc1`, the negative logarithm of the IC50 (pIC50) in assay [2] is 6.42. The concentration for half-maximal inhibition (IC50) is 3.1 µM against Phosphodiesterase 1 and > 10 µM in assay [3].

In assay [2], `COC(=O)c1c(-c2cc(OC)c(OC)c(OC)c2)c2cc(OC)c(OC)cc2c(=O)n1N1CCOCC1` gave a pIC50 of 7.59. The IC50 (against Phosphodiesterase 1; in assay [3]) was > 10 µM throughout.

`COC(=O)c1nc(O)c2cc(OC)c(OC)cc2c1-c1cc(OC)c(OC)c(OC)c1` showed a pIC50 in assay [2] of 6.05. For the same molecule, the IC50 (against Phosphodiesterase 1; in assay [3]) was > 10 µM in each case.

`COC(=O)c1c(-c2cc(OC)c(O)c(OC)c2)c2ccc(OCc3ccccn3)cc2c(=O)n1-c1ccc(N)cc1`: in assay [2], the pIC50 was 7.85. For the same molecule, the IC50 against Phosphodiesterase 1 is 2.6 µM; in assay [3], > 10 µM.

For the molecule `COC(=O)c1c(-c2cc(OC)c(OC)c(OC)c2)c2cc(OC)c(OC)cc2c(=O)n1C1CCCC1`, the pIC50 in assay [2] is 6.24. The IC50 (on Phosphodiesterase 1; in assay [3]) was > 10 µM each time.

With `COC(=O)c1c(-c2cc(OC)c(Br)c(OC)c2)c2ccc(OCc3ccccn3)cc2c(=O)n1-c1ccc(N)cc1.Cl.Cl`, the pIC50 in assay [2] is 9.66; in assay [1], 5.55. Further, the IC50 against Phosphodiesterase 1 came to 0.46 µM; in assay [5], 0.75 µM; in assay [3], 8.4 µM. The 30% effect level in assay [4] (EC30) was put at 0.044 µM.

On to `COC(=O)c1c(-c2cc(OC)c(OC)c(OC)c2)c2cc(OC)ccc2c(=O)n1-c1ccc(N)cc1.Cl`, for which the pIC50 in assay [2] is 7.01. Besides, the IC50 is 3.9 µM at Phosphodiesterase 1 and > 10 µM in assay [3].

As to `COc1cc(-c2c(C(=O)N(C)C)n(-c3ccc(N)cc3)c(=O)c3cc(OCc4ccccn4)ccc23)cc(OC)c1OC.Cl.Cl`, in assay [2], the pIC50 is 5.68. Also, the IC50 (against Phosphodiesterase 1; in assay [3]) was > 10 µM in each case.

In assay [2], `COC(=O)c1c(-c2cc(OC)c(OC)c(OC)c2)c2cc(OC)c(OC)cc2c(=O)n1-c1cccc(N)c1.Cl` showed a pIC50 of 6.60. The IC50 (on Phosphodiesterase 1; in assay [3]) was > 10 µM in each case.

On to `COC(=O)c1c(-c2cc(OC)c(OC)c(OC)c2)c2cc(OC)c(OC)cc2c(=O)n1-c1ccc(N(C)C)cc1.Cl`, for which the negative logarithm of the IC50 (pIC50) in assay [2] was < 5.00. The half-maximal inhibitory concentration (IC50) (against Phosphodiesterase 1; in assay [3]) was > 10 µM throughout.

Take `COC(=O)c1c(-c2cc(OC)c(OC)c(OC)c2)c2ccc(OCc3ccccc3)cc2c(=O)n1-c1ccc(N)cc1.Cl`: the pIC50 in assay [2] was 8.92; in assay [1], < 5.00. Moreover, the IC50 on Phosphodiesterase 1 is 2.1 µM; in assay [5], 6.1 µM; in assay [3], > 10 µM. The same molecule returned an EC30 in assay [4] of 0.13 µM.

Regarding `COC(=O)c1c(-c2cc(OC)c(C)c(OC)c2)c2ccc(OCc3ccccn3)cc2c(=O)n1-c1ccc(N)cc1.Cl.Cl`, the pIC50 in assay [2] was 9.41; in assay [1], 5.46. Also, the IC50 was 1.1 µM at Phosphodiesterase 1, 1.7 µM in assay [5] and > 10 µM in assay [3]. For the same molecule, the 30% effect concentration (EC30) in assay [4] worked out at 0.037 µM.

Molecule `CCOC(=O)c1c(-c2cc(OC)c(OC)c(OC)c2)c2ccc(OCc3ccccn3)cc2c(=O)n1-c1ccc(N)cc1.Cl.Cl` showed a pIC50 in assay [2] of 7.74. The figures for the IC50 (against Phosphodiesterase 1; in assay [3]) were 0.55 µM and > 10 µM, respectively.

With `COC(=O)c1c(-c2cc(O)c(OC)c(OC)c2)c2ccc(OCc3ccccn3)cc2c(=O)n1-c1ccc(N)cc1.Cl.Cl`, the pIC50 in assay [2] was 8.07. The IC50 against Phosphodiesterase 1 was > 10 µM.

In assay [2], `COc1cc(-c2c(C(N)=O)n(-c3ccc(N)cc3)c(=O)c3cc(OCc4ccccn4)ccc23)cc(OC)c1OC.Cl.Cl` gave a pIC50 of 6.31. Further, the IC50 (against Phosphodiesterase 1; in assay [3]) was > 10 µM throughout.

As for `COC(=O)c1c(-c2cc(OC)c(OC)c(OC)c2)c2ccc(OC)cc2c(=O)n1-c1ccc(N)cc1.Cl`, the pIC50 in assay [2] is 7.70. For the same molecule, the IC50 at Phosphodiesterase 1 was 1 µM; in assay [3], > 10 µM.

Molecule `COc1cc(-c2c(C(=O)O)n(-c3ccc(N)cc3)c(=O)c3cc(OCc4ccccn4)ccc23)cc(OC)c1OC.Cl.Cl` showed a negative-log IC50 (pIC50) in assay [2] of 5.72. For the same molecule, the IC50 (against Phosphodiesterase 1; in assay [3]) was > 10 µM throughout.

Regarding `COC(=O)c1c(-c2cc(OC)c(OC)c(OC)c2)c2ccc(OCc3cccnc3)cc2c(=O)n1-c1ccc(N)cc1.Cl.Cl`, the pIC50 was 8.96 in assay [2] and < 5.00 in assay [1]. In addition, the half-inhibitory concentration (IC50) is 3.9 µM against Phosphodiesterase 1, 3.6 µM in assay [5] and > 10 µM in assay [3]. The 30% effect level in assay [4] (EC30) was put at 0.0095 µM.

In assay [2], `COC(=O)c1c(-c2cc(OC)c(OC)c(OC)c2)c2cc(OC)c(OC)cc2c(=O)n1-c1ccc(N)cc1.Cl` had a negative-log IC50 (pIC50) of 7.68. The IC50 on Phosphodiesterase 1 was > 10 µM; in assay [3], 4.4 µM.

The molecule `CCOc1cc2c(-c3cc(OC)c(OC)c(OC)c3)c(C(=O)OC)n(-c3ccc(N)cc3)c(=O)c2cc1OCC.Cl` gave a pIC50 in assay [2] of 7.57. For the same molecule, the IC50 (on Phosphodiesterase 1; in assay [3]) was > 10 µM in each case.

Take `CNC(=O)c1c(-c2cc(OC)c(OC)c(OC)c2)c2ccc(OCc3ccccn3)cc2c(=O)n1-c1ccc(N)cc1.Cl.Cl`: in assay [2], the negative logarithm of the IC50 (pIC50) was 6.66. Besides, the IC50 (against Phosphodiesterase 1; in assay [3]) was > 10 µM in each case.

`COC(=O)c1c(-c2cc(OC)c(OC)c(OC)c2)c2ccc(OCc3ccccn3)cc2c(=O)n1-c1ccc(N)cc1.Cl.Cl`: the values for the pIC50 in assay [2] and in assay [1] were 9.00 and < 5.00, respectively. For the same molecule, the 50% inhibitory concentration (IC50) against Phosphodiesterase 1 worked out at 1.3 µM. In assay [4], the EC30 was 0.0079 µM.

For the molecule `COC(=O)c1c(-c2cc(OC)c(OC)c(OC)c2)c2cc(OC)c(OC)cc2c(=O)n1-c1ccccc1`, the pIC50 in assay [2] was 7.52. In addition, the IC50 (against Phosphodiesterase 1; in assay [3]) was > 10 µM each time.

Turning to `COC(=O)c1c(-c2cc(OC)c(OC)c(OC)c2)c2cc(OC)c(OC)cc2c(=O)n1-c1ccc(Cl)cc1`, the pIC50 in assay [2] is 6.77. Moreover, the IC50 (at Phosphodiesterase 1; in assay [3]) was > 10 µM each time.

With `COC(=O)c1c(-c2cc(OC)c(OC)c(OC)c2)c2cc(OC)c(OC)cc2c(=O)n1-c1ccc(OC)cc1`, the pIC50 in assay [2] is < 5.00. Moreover, the IC50 against Phosphodiesterase 1 is > 10 µM.

In assay [2], `COC(=O)c1c(-c2cc(OC)c(OC)c(OC)c2)c2cc(OC)c(OC)cc2c(=O)n1-c1ccc(O)cc1` had a pIC50 of 6.96. Moreover, the IC50 (on Phosphodiesterase 1; in assay [3]) was > 10 µM in each case.

Regarding `COC(=O)c1c(-c2cc(OC)c(OC)c(OC)c2)c2cc(OC)c(OC)cc2c(=O)n1C`, in assay [2], the pIC50 was 6.64. Also, the IC50 amounted to 2.1 µM against Phosphodiesterase 1 and 8.5 µM in assay [3].

For the molecule `COC(=O)c1c(-c2cc(OC)c(OC)c(OC)c2)c2cc(OC)c(OC)cc2c(=O)n1C1CCCCC1`, the pIC50 in assay [2] was 6.64. The IC50 (at Phosphodiesterase 1; in assay [3]) was > 10 µM each time.

Take `COC(=O)c1c(-c2cc(OC)c(OC)c(OC)c2)c2cc(OC)c(OC)cc2c(=O)n1-c1ccc(NC(C)=O)cc1`: the pIC50 in assay [2] is < 5.00. Besides, the IC50 (against Phosphodiesterase 1; in assay [3]) was > 10 µM each time.

In assay [2], `COC(=O)c1c(-c2cc(OC)c(OC)c(OC)c2)c2ccc(OCCc3ccccn3)cc2c(=O)n1-c1ccc(N)cc1` showed a pIC50 of 8.30. Further, the half-maximal inhibitory concentration (IC50) (at Phosphodiesterase 1; in assay [3]) was > 10 µM in each case.

The molecule `COC(=O)c1c(-c2cc(OC)c(OC)c(OC)c2)c2cc(OC)c(OC)cc2c(=O)n1N1CCCCC1` gave a pIC50 in assay [2] of 7.27. Besides, the IC50 (against Phosphodiesterase 1; in assay [3]) was > 10 µM in each case.

One may read the pIC50 as the negative decadic logarithm of the IC50, by convention in mol/L. A higher pIC50 goes with a small IC50. In general, IC50 refers to the concentration needed to halve the response being measured. Low values mean greater potency, high ones weaker potency. A word on the EC30: it is the point of the concentration-response curve where the effect stands at 30%. The low end stands for greater potency, the high end for weaker potency.
